Laboratory results published in ChEMBL document CHEMBL1132247, “Synthesis and nicotinic acetylcholine receptor in vivo binding properties of 2-fluoro-3-[2(S)-2-azetidinylmethoxy]pyridine: a new positron emission tomography ligand for nicotinic receptors” (J Med Chem, 1999).
pKi: −log10 of the molar value.

Experiments:
[1] = species: Rattus norvegicus; assay: Biodistribution in rat cerebellum, expressed as percent I.D./g tissue; format: ADME, organism-based; details: in vivo
Outline: (§1)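 Male Sprague–Dawley rats (190–200 g) received 30 μCi (1.1 MBq) of the 18F-labelled tracer i.v. into a tail vein, formulated in physiological saline and given within 15 min of end of synthesis. Rats were decapitated at selected times, and the brain was removed and dissected on ice. Regions were weighed and gamma-counted alongside injected-dose aliquots, and values were expressed as % I.D./g tissue.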

[2] = species: Rattus norvegicus; assay: Biodistribution in rat superior coliculus, expressed as percent I.D./g tissue; format: ADME, organism-based; details: in vivo; outline: as §1
[3] = species: Rattus norvegicus; assay: Biodistribution in rat thalamus, expressed as percent I.D./g tissue; format: ADME, organism-based; details: in vivo; outline: as §1
[4] = Binding affinity towards human Nicotinic acetylcholine receptor was determined using [3H]-cytisine
[5] = Binding affinity towards human Nicotinic acetylcholine receptor was determined using [3H]epibatidine
[6] = target: Neuronal acetylcholine receptor; alpha4/beta2 (Homo sapiens, UniProt P17787+P43681); assay: Binding affinity against human Nicotinic acetylcholine receptor alpha4-beta2
Sequence of Neuronal acetylcholine receptor; alpha4/beta2 (P17787 whole entry): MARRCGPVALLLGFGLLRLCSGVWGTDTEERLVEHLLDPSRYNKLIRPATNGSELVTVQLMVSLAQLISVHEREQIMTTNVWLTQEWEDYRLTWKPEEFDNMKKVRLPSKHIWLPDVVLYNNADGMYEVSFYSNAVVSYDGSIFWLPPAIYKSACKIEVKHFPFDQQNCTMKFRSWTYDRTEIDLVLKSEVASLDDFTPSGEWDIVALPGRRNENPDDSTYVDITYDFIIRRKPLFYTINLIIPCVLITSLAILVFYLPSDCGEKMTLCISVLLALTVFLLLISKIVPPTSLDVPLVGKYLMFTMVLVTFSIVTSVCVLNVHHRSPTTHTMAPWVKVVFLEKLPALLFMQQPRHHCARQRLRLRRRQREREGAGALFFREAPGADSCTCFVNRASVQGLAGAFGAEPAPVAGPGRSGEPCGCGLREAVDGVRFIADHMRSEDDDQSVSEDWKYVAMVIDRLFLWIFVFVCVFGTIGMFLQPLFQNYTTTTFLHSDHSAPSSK
Sequence of Neuronal acetylcholine receptor; alpha4/beta2 (P43681 whole entry): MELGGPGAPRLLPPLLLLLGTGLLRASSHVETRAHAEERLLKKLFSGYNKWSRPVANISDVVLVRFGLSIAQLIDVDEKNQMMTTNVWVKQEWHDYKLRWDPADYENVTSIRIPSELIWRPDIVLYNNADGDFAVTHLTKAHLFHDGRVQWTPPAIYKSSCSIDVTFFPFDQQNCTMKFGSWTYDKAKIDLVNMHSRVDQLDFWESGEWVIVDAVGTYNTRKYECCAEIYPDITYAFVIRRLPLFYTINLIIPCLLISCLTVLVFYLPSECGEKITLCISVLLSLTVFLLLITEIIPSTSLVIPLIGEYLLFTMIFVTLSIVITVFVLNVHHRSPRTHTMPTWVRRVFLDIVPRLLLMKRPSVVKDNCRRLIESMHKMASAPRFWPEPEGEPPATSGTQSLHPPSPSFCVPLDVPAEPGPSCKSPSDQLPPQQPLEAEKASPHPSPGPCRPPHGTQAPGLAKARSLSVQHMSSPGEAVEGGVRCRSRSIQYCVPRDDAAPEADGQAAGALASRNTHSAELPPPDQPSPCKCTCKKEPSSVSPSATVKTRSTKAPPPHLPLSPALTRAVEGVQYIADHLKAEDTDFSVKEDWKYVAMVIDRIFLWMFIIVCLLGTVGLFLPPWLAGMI

Structure (SMILES)	Biodistribution [1] [%]	Biodistribution [2] [%]	Biodistribution [3] [%]	pKi [4]	pKi [5]	pKi [6]
Fc1ncccc1OC[C@@H]1CCN1	0.2	0.2	0.3	10.32	10.34	
c1cncc(OC[C@@H]2CCN2)c1						10.30
O=c1cccc2n1CC1CNC[C@H]2C1 (single isomer, unassigned) [CYTISINICLINE]	0.2	0.2	0.2			
Clc1ccc(C2CC3CCC2N3)cn1 (stereo not drawn) [EPIBATIDINE]	0.2	0.2	0.2			
CN1C2CCCC1CC(NC(=O)c1nn(C)c3ccccc13)C2 (stereo not drawn) [GRANISETRON]	0.2	0.6	0.9			
CNC(=O)Oc1ccc2c(c1)[C@]1(C)CCN(C)[C@@H]1N2C [PHYSOSTIGMINE]	0.2	0.4	0.5			
